Measurements as given in the EternaBench riboswitch data.

System: MS2 coat protein
Assay: apparent Kd, MS2 coat protein; higher = weaker binding; RNA-MaP array; FMN 200 µM where present
In short: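 Designs were transcribed by stalled E. coli RNA polymerase on Illumina sequencing-chip clusters. They were titrated with SNAP-549-labelled MS2 coat protein from 0.7 or 1.5 nM, doubling to 3 µM, without and then with constant ligand. Buffer: 100 mM Tris-HCl pH 7.5, 80 mM KCl, 4 mM MgCl2, BSA, DTT, yeast tRNA, Tween-20. Green signal was normalised to red-channel RNA signal and control-cluster median Fmax. Apparent Kd is the median of filtered per-cluster binding-curve fits.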

[1] = designed as: OFF switch for flavin mononucleotide, no ligand
[2] = ligand present: flavin mononucleotide, designed as: OFF switch for flavin mononucleotide
[3] = designed as: ON switch for flavin mononucleotide, no ligand
[4] = ligand present: flavin mononucleotide, designed as: ON switch for flavin mononucleotide

Sequence	apparent Kd [1] [nM]	apparent Kd [2] [nM]	apparent Kd [3] [nM]	apparent Kd [4] [nM]
AUAAUUUUAUUUUUCUAUUAUAUCAGAAGGCAUUACAUGAGGAUCACCCAUGUUUUGGAUAGUAAUGAGGAUAUGAUAUGGUUA	11.1	28.2	–	–
CAAAGGUGAGGAUAUACAUAACUAUGACGAAAGUCAUAAACACAUGAGGAUCACCCAUGUAGAAGGCACCACAA	26.3	37.9	–	–
GCCGCACAUGAGGAUCACCCAUGUAAUUACAUGGGAGGAUAUCAGUGCUCGAAAGAGCACUGAGAAGGCCUGAGGC	–	–	81.3	1070
UUUUCGAACCGAGGAUAUCCUUAUAAGAAACAUGAGGAUCACCCAUGUAAAGGGAAUUAUUUGAAGGAGAAGGCGGAUUUUGUU	–	–	50.1	32
ACAUGAGGAUCACCCAUGUAGAAUGAAGAAGGUAGAUACUUGAGGCUCACCCAUGUACAUGGGACUAAGGAUAUUCUAAUAAUU	–	–	42.7	27.7
ACAUGGAAUACAGGAUAUGUAAGUUUUAAGUGGAUUGGUUAUUACUUUACAACAGAAGGGUAAUACAUGAGGAUCACCCAUGUA	–	–	30.1	25.3
AGUGCCUCGAGAGGAUAUAACAUGAGGAUCACCCAUGUAACAGAGGUGGAAACACCUCUGAAAUGUUAGAAGGCUCGAGGCACA	40.7	53.2	–	–
AAAAAAAAAAGUCAGGAUAUACAAAUUUUUACAUGAGGAUCACCCAUGUUAAAGAAAAAAAAAAAGUAGAAGGGACAAAAAAAAAA	–	–	25.1	14.9
AAAAGUAGAGGAUAUACAUGAGGAUCACCCAUGUAGAAAGGAAGUAUAUAUAUGGCGUGUAGAAGGCUGCAUGA	34.5	32.2	–	–
GUGCAUUCGUAGAAGGGUGACAUGAGGAUCACCCAUGUGCGCUGGGCUCGGGAUGCAUCAGCGCCACAGGAUAUACGAAGCACC	–	–	117	106
GUGCUUGUCGGAGGAUAUGGUUACAUGAGGAUCACCCAUGUUAUGCUUGGUUACUUGUUUAGUUUCCAGAAGGUCGGUUGGUUG	61.1	71.2	–	–
GUAGUUUAUGUAGGAUAUGCGAGGCGAGCCUAAGCAGAAGGACAUGAGGAUCACCCAUGUAUUGCGGUCUGCGUUCAGAUCGCU	33.2	133	–	–
GCGUUCUUGUAGAAGGUACCUUCAACAUAUUAUAAACGCUAGACACAUGAGGAUCACCCAUGUUGUAAGGAUAUACAUGAACGC	–	–	16.7	13.5
UAUAAAUACAUUAACAUGAGGAUCACCCAUGUCAAAAGACAUGAGGAUAUGCAUCCUAAUUGGAUGCAGAAGGCAUGUAUAAUU	–	–	174	16.9
GUAUGGAGUACAGGAUAUGUUAGUUUUAAGUGUAUUGGUUAUUACUUAAUUACAGAAGGGUAUUACAUGAGGAUCACCCAUGUA	–	–	13.6	10.6
UCGUAUAUACAAGGAUAUCAAUUAUUGCUAAAUUCAACAUGAGGAUCACCCAUGUAACUAUGGAGUGAGAAGGUGUAAUGACUU	–	–	504	476
UGUCGGAGCAGAGGAUAUUACAUGAGGAUCACCCAUGUAUGAACGAAUAGCUGGAAACAGCAAUGUAAGAAGGCUGCUCCGACA	6	10.4	–	–
UUUAUAUUCAGAGGAUAUUGAUGUUGUAUUUUACAAGAAGGCUGUUUGUUUUGUAAUGUUAUUAUACAUGAGGAUCACCCAUGU	–	–	20.6	17.3
CCAGCGAGUGUGAGGAUAUGCUGGUCCUUGGAUCAGCAGAAGGCACAUGAGGAUCACCCAUGUGAAAACGUUGG	28.8	179	–	–
UUUACUUACGAAGGAUAUGGUUACAUGAGGAUCACCCAUGUAUGUAUAAUGAUCUAGUAUUUUAACCAGAAGGUCGUGAUUAUU	39.3	64.6	–	–
UAUAAACAUGAGGAUCACCCAUGUGAGGAUAUCUAAACCAGAGCGGAUCUCUGGCCCAAGAGAAGGUGCAUGGU	34.6	146	–	–

Sequence	apparent Kd [1] [nM]	apparent Kd [2] [nM]	apparent Kd [3] [nM]	apparent Kd [4] [nM]
UUUGACCUAGGAUAUACAUGAGGAUCACCCAUGUUCCGGUGGGUUAACGACAACCUCAGUAGAAGGAGGAGCUU	31.8	58.9	–	–
GUAAAUCAUGUAGGAUAUGCAUGGCGAAGCUACGCAGAAGGACAUGAGGAUCACCCAUGUUAAAGCUACCGAGUUCGGUGGCAA	133	162	–	–
GGUUGGCGAGGAUAUACAUGAGGAUCACCCAUGUGAGAGAAAAAAGUGAGAACGAAAAGUAGAAGGCGCUGACG	43.5	176	–	–
UGUAUGGACAGAGGAUAUACAGAUAGGAUCUACUAUCAAACAAUCCUCACAUGAGGAUCACCCAUGUAGAAGGCUGUCCAUACU	105	809	–	–
GGUGGACAUGAGGAUCACCCAUGUGAGGAUAUCGGCUGGCUAGCGGCUGACGGCUGCUCGAGAAGGCGCAUUGU	65.8	84.9	–	–
AUAGGCCUAGGAUAUACAUGAGGAUCACCCAUGUUAACACUUCAAUCAAGUUAAUAUUGUAGAAGGAGGAAUAA	30.4	29.4	–	–
CGGUCAUGAGGAUAUCGAGGUUAGUACAUGAGGAUCACCCAUGUUAUCCAGGUGUCGGUUCGAGAAGGCAUGUCCG	461	753	–	–
GGAUGUCAAAGACAUCCAAUUCGAACAUGAGGAUCACCCAUGUAGGAUAUGCUACUCAAAGAGUAGCAGAAGGACAUGUGCUUU	36.6	183	–	–
AUAUGAAAGAUAGGAUAUACUGAGGUUGAAUGGGUAGAAGGAUCGAUAGUGAAGAAUACAUGAGGAUCACCCAUGUUGUGGAUU	–	–	556	209
GAUUAACAUGAGGAUCACCCAUGUGAGGAUAUGGAAUGGCUCAUUUUUUGAUUCCCGUCUAGAAGGCACAUCUU	71.8	83.8	–	–
AAACAUGUCCGAGGAUAUCUGAGAUUAUUUUCAAGAGAAGGCGGACAUGAGGAUCACCCAUGUCUCUCCUCAUCAACUCCAAAU	8.61	54.5	–	–
UACAUGGAACAGAAGGGCAAUUUAUUUAAUUAUUAUUUAGAACAGCUUUGCAGGAUAUGUUUAACAUGAGGAUCACCCAUGUAC	–	–	57.6	17.4
GUGUUGGUAGGAUAUCCACCGACAAACAUGAGGAUCACCCAUGUGACGCUCCCUUGUCUUGGAGAAGGGCCGGCAU	50.4	49.1	–	–
UUGCGGUAGGAGAAGGACAGAGGCUUCAUUACAUACAUGAGGAUCACCCAUGUAGGAUAUCCUACCUAACGCGGCCUCCUCCUG	11.1	19.8	–	–
CUGUUAUAGGUCCAGAAUUACAACAUGAGGAUCACCCAUGUGCAGGAUAUCGGGAUAAUAAACGACGAGAAGGGCAUAGUCACG	16.9	24.5	–	–
AGAUCACAUGAGGAUCACCCAUGUGAGGAUAUGGACUGAAGAGCUUCGGCUCUUCAGUCCAGAAGGCACUAUGA	27.3	35	–	–
CACUGCAUGUAAGGAUAUCGACUGGAAUACAGUCGAGAAGGUACAUGAGGAUCACCCAUGUAAAUAAUAAUAAAUAAAGCAGUG	15.3	24.4	–	–
CGUUUAUAUCGAGGAUAUAAGUCUAGGACAUGAGGAUCACCCAUGUAUGUCUUAGAAGGCGAUAUAAACAGCCUGUUACAGGCA	–	–	35.3	6.96
UUUAUUAGUUAGAAGGCUUGAUGAAUUACAAUGGACAUGAGGAUCACCCAUGUGUAUUCAUGUCAAGAGGAUAUAGUCAUAUAU	–	–	39.1	17.7
AUAGUAGAAGUGAGGAUAUCGUAGAUUUUAGGAAACGAGAAGGCACAUGAGGAUCACCCAUGUAAGAUGGAGGU	280	298	–	–
CCACGUCACAUUAACAUGAGGAUCACCCAUGUCAAAAGACAUGAGGAUAUGCAUCCUAAUUGGAUGCAGAAGGCAUGGACGUGG	–	–	475	36.1
